Data published in ChEMBL document CHEMBL3351467, “Ligand-free Pd-catalyzed C-N cross-coupling/cyclization strategy: an unprecedented access to 1-thienyl pyrroloquinoxalines for the new approach towards apoptosis” (Eur J Med Chem, 2014).
Calls of active or inactive are those of the source. No cut-off for these calls is given here.

Experiments:
Danio rerio [1] = organism: Danio rerio; assay: Toxicity in Zebrafish embryo assessed as induction of changes in body shape at 3000 uM; assay type: organism-based; details: in vivo
In short: (§1)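 Embryos at 1 dpf were dechorionated with 0.5 mg/ml pronase E and washed in E3. They were exposed in groups of 6 to compound serially diluted in E3 (final 0.1% DMSO) at 28.5 °C until 5 dpf. Embryos were then washed, anesthetized with 0.008% tricaine, and scored blinded for morphology of body shape, somites, notochord, tail, intestine, fins, brain, jaws, heart, liver and swim bladder.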

Danio rerio [2] = organism: Danio rerio; assay: Toxicity in Zebrafish embryo assessed as induction of changes in somites at 3000 uM; assay type: organism-based; details: in vivo; in short: as §1
Danio rerio [3] = organism: Danio rerio; assay: Toxicity in Zebrafish embryo assessed as induction of changes in notochords at 3000 uM; assay type: organism-based, Notochord; details: in vivo; in short: as §1
Danio rerio [4] = organism: Danio rerio; assay: Toxicity in Zebrafish embryo assessed as induction of changes in tail region at 3000 uM; assay type: organism-based; details: in vivo; in short: as §1
Danio rerio [5] = organism: Danio rerio; assay: Toxicity in Zebrafish embryo assessed as induction of changes in fins region at 3000 uM; assay type: organism-based; details: in vivo; in short: as §1
Danio rerio [6] = organism: Danio rerio; assay: Toxicity in Zebrafish embryo assessed as induction of changes in brain region at 3000 uM; assay type: organism-based; details: in vivo
In short: (§2)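 Zebrafish embryos collected at 1 dpf, staged, dechorionated with 0.5 mg/ml pronase E and washed in E3 medium. Compound serially diluted in E3 with 0.1% DMSO final. Six embryos per well, exposed at 28.5 °C until 5 dpf, then washed, anaesthetised with 0.008% tricaine and scored for morphology (body shape, somites, notochord, tail, intestine, fins, brain, jaws, heart, liver, swim bladder). Blinded; phenobarbital 3 mM positive control.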

Danio rerio [7] = organism: Danio rerio; assay: Toxicity in Zebrafish embryo assessed as induction of changes in upper jaw region at 3000 uM; assay type: organism-based; details: in vivo; in short: as §1
Danio rerio [8] = organism: Danio rerio; assay: Toxicity in Zebrafish embryo assessed as induction of changes in heart region at 3000 uM; assay type: organism-based; details: in vivo; in short: as §1
Danio rerio [9] = organism: Danio rerio; assay: Toxicity in Zebrafish embryo assessed as induction of changes in intestine region at 3000 uM; assay type: organism-based; details: in vivo; in short: as §1
Danio rerio [10] = organism: Danio rerio; assay: Toxicity in Zebrafish embryo assessed as induction of changes in lower jaw region at 3000 uM; assay type: organism-based; details: in vivo; in short: as §1
Danio rerio [11] = organism: Danio rerio; assay: Toxicity in Zebrafish embryo assessed as induction of changes in liver region at 3000 uM; assay type: organism-based; details: in vivo; in short: as §1
Danio rerio [12] = organism: Danio rerio; assay: Toxicity in Zebrafish embryo assessed as induction of changes in swim bladder region at 3000 uM; assay type: organism-based; details: in vivo; in short: as §1
[13] = molecular target: 3',5'-cyclic-AMP phosphodiesterase 4B (Homo sapiens) (UniProt Q07343); assay: Inhibition of recombinant His-tagged PDE4B1 (unknown origin) expressed in Sf9 cells at 30 uM pre-incubated for 15 mins before cAMP substrate addition by luminescence assay
In short: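 PDE4B1 purified in house (10 ng) pre-incubated 15 min with compound or DMSO vehicle. cAMP substrate ([…]) added for 1 h, then reaction stopped and detection reagent applied 10 min in the dark. Luminescence (RLU) read. % inhibition = (RLU vehicle − RLU inhibitor)/RLU vehicle × 100.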

Danio rerio [14] = organism: Danio rerio; assay: Induction of apoptosis in Zebrafish embryo up to 3 uM incubated for 24 to 48 hrs by acridine orange based fluorescence microscopy; assay type: functional, organism-based
In short: (§3)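 Embryos dechorionated by hand at 24 hpf, 6 per well in two sets, in 0.1% DMSO. Compound added from serially diluted working stocks, kept at 28 °C for 24 h and 48 h. Washed three times in E3, stained 30 min with acridine orange ([…]) in E3, rinsed twice, then examined for apoptosis.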

Danio rerio [15] = organism: Danio rerio; assay: Induction of cell death in Zebrafish embryo at 10 to 30 uM incubated for 24 to 48 hrs by acridine orange based fluorescence microscopy; assay type: functional, organism-based; in short: as §3
Danio rerio [16] = organism: Danio rerio; assay: Teratogenicity in Zebrafish embryo at 10 to 30 uM incubated at 28.5 degC until 5 days post fertilization; assay type: ADME, organism-based; details: in vivo, 120 h
In short: (§4)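 Embryos at 1 dpf dechorionated with 0.5 mg/ml pronase E and washed in E3. Exposed 6 per well to compound serially diluted in E3 with a final 0.1% DMSO, at 28.5 °C until 5 dpf. Embryos then washed, anaesthetised with 0.008% tricaine and scored blind for body shape, somites, notochord, tail, intestine, fins, brain, jaws, heart, liver and swim bladder. Phenobarbital (3 mM) served as positive control.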

[17] = Teratogenicity in Zebrafish embryo assessed as live embryo level at 3 uM incubated at 28.5 degC until 5 days post fertilization; assay type: ADME, organism-based, Danio rerio; details: zebrafish embryos, read-out: Activity; in short: as §2
Danio rerio [18] = organism: Danio rerio; assay: Teratogenicity in Zebrafish embryo assessed as induction of morphological deformities at 3 uM incubated at 28.5 degC until 5 days post fertilization; assay type: organism-based; details: in vivo, 120 h; in short: as §4
Danio rerio [19] = organism: Danio rerio; assay: Teratogenicity in Zebrafish embryo assessed as live embryo level at 1 uM incubated at 28.5 degC until 5 days post fertilization; assay type: ADME, organism-based; details: in vivo, 120 h; in short: as §4
Danio rerio [20] = organism: Danio rerio; assay: Teratogenicity in Zebrafish embryo assessed as induction of morphological deformities at swim bladder at 1 uM incubated at 28.5 degC until 5 days post fertilization; assay type: toxicity, organism-based; details: in vivo, 120 h; in short: as §4
Danio rerio [21] = organism: Danio rerio; assay: Teratogenicity in Zebrafish embryo assessed as induction of morphological deformities at lower jaw at 1 uM incubated at 28.5 degC until 5 days post fertilization; assay type: organism-based; details: in vivo, 120 h; in short: as §4
Danio rerio [22] = organism: Danio rerio; assay: Hepatotoxicity in Zebrafish embryo at 1 uM incubated at 28 degC until 7 days post fertilization; assay type: organism-based; details: in vivo, 168 h
In short: (§5)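 Larvae at 4 dpf exposed in 24-well plates, 6 per well in 0.1% DMSO, to final 1, 3, 10 and 30 concentrations, incubated at 28 °C until 7 dpf. Washed in E3 and anaesthetised with tricaine. Images scored for liver size, liver degeneration and yolk sac retention as percentages. Amiodarone served as positive control.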

Danio rerio [23] = organism: Danio rerio; assay: Hepatotoxicity in Zebrafish embryo at 3 uM incubated at 28 degC until 7 days post fertilization; assay type: organism-based; details: in vivo, 168 h; in short: as §5
Danio rerio [24] = organism: Danio rerio; assay: Hepatotoxicity in Zebrafish embryo assessed as induction of embryo mortality at 10 to 30 uM incubated at 28 degC until 7 days post fertilization; assay type: organism-based; details: in vivo, 168 h
In short: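 Zebrafish embryos at 4 dpf, six per well in 0.1% DMSO, exposed to final compound concentrations of 1, 3, 10 and 30 at 28 °C until 7 dpf. Embryos then washed in E3 medium, anaesthetised with tricaine and imaged; liver size, liver degeneration and yolk sac retention quantified as percentages. Amiodarone served as positive control; evaluation blinded.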

Danio rerio [25] = organism: Danio rerio; assay: Toxicity in Zebrafish embryo at 1 to 30 uM; assay type: organism-based; details: in vivo; in short: as §4
Danio rerio [26] = organism: Danio rerio; assay: Toxicity in Zebrafish embryo assessed as induction of changes in body shape at 1 uM; assay type: organism-based; details: in vivo; in short: as §4
Danio rerio [27] = organism: Danio rerio; assay: Toxicity in Zebrafish embryo assessed as induction of changes in somites at 1 uM; assay type: organism-based; details: in vivo; in short: as §4
Danio rerio [28] = organism: Danio rerio; assay: Toxicity in Zebrafish embryo assessed as induction of changes in notochords at 1 uM; assay type: organism-based, Notochord; details: in vivo; in short: as §4
Danio rerio [29] = organism: Danio rerio; assay: Toxicity in Zebrafish embryo assessed as induction of changes in tail region at 1 uM; assay type: organism-based; details: in vivo; in short: as §4
Danio rerio [30] = organism: Danio rerio; assay: Toxicity in Zebrafish embryo assessed as induction of changes in fins region at 1 uM; assay type: organism-based; details: in vivo; in short: as §4
Danio rerio [31] = organism: Danio rerio; assay: Toxicity in Zebrafish embryo assessed as induction of changes in brain region at 1 uM; assay type: organism-based; details: in vivo; in short: as §4
Danio rerio [32] = organism: Danio rerio; assay: Toxicity in Zebrafish embryo assessed as induction of changes in upper jaw region at 1 uM; assay type: organism-based; details: in vivo; in short: as §4
Danio rerio [33] = organism: Danio rerio; assay: Toxicity in Zebrafish embryo assessed as induction of changes in heart region at 1 uM; assay type: organism-based; details: in vivo; in short: as §4
Danio rerio [34] = organism: Danio rerio; assay: Toxicity in Zebrafish embryo assessed as induction of changes in intestine region at 1 uM; assay type: organism-based; details: in vivo; in short: as §4
Danio rerio [35] = organism: Danio rerio; assay: Toxicity in Zebrafish embryo assessed as induction of changes in lower jaw region at 1 uM; assay type: organism-based; details: in vivo; in short: as §4
Danio rerio [36] = organism: Danio rerio; assay: Toxicity in Zebrafish embryo assessed as induction of changes in liver region at 1 uM; assay type: organism-based; details: in vivo; in short: as §4
Danio rerio [37] = organism: Danio rerio; assay: Toxicity in Zebrafish embryo assessed as induction of changes in swim bladder region at 1 uM; assay type: organism-based; details: in vivo; in short: as §4
Danio rerio [38] = organism: Danio rerio; assay: Induction of apoptosis in Zebrafish embryo incubated for 24 to 48 hrs by acridine orange based fluorescence microscopy; assay type: functional, organism-based; in short: as §3
Danio rerio [39] = organism: Danio rerio; assay: Teratogenicity in Zebrafish embryo incubated at 28.5 degC until 5 days post fertilization; assay type: ADME, organism-based; details: in vivo, 120 h; in short: as §4
[40] = Therapeutic index, ratio of NOAEL in Zebrafish embryos to apoptotic EC50 in Zebrafish embryos; assay type: organism-based, Danio rerio; details: read-out: TI

Sequence of 3',5'-cyclic-AMP phosphodiesterase 4B (Homo sapiens) (Q07343 whole entry): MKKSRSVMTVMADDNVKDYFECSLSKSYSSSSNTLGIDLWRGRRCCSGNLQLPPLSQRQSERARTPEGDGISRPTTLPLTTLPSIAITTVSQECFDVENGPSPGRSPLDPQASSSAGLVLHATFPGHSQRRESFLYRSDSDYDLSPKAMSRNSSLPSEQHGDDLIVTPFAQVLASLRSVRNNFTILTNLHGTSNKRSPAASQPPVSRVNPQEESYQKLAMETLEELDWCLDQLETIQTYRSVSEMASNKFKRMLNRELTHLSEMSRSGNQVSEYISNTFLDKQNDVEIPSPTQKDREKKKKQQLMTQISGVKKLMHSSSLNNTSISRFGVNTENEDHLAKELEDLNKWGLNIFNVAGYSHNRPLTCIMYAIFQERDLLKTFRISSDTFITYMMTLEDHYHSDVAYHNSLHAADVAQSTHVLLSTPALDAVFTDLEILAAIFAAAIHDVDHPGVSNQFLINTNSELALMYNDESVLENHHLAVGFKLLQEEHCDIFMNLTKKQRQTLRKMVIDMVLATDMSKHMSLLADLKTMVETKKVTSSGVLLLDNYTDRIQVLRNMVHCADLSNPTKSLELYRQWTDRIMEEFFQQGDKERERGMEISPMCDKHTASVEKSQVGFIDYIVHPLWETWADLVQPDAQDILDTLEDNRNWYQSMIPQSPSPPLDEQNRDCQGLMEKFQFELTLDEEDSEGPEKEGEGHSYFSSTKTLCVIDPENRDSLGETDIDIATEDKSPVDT

With CCC1(c2ccccc2)C(=O)NC(=O)NC1=O [PHENOBARBITAL] the Activity (Danio rerio [1]) was “Toxic”, the Activity (Danio rerio [2]) was “Toxic” and the Activity (Danio rerio [3]) was “Toxic”. For the same molecule, the Activity (Danio rerio [4]) was “Toxic”, the Activity (Danio rerio [5]) was “Toxic” and the Activity (Danio rerio [6]) was “Toxic”. For the same molecule, the Activity (Danio rerio [7]) was “Toxic”, the Activity (Danio rerio [8]) was “Toxic” and the Activity (Danio rerio [9]) was “Toxic”. The Activity (Danio rerio [10]) was “Toxic”, the Activity (Danio rerio [11]) was “Toxic” and the Activity (Danio rerio [12]) was “Toxic”.

In the case of CCOC(=O)c1c(-n2c(-c3ccccc3)cc3nccnc32)sc2c1CCC2, the inhibition [13] is reported as 62%, the Activity (Danio rerio [14]) is reported as “Active” and the Activity (Danio rerio [15]) is reported as “Active”. The Activity (Danio rerio [16]) was “Toxic”, the survival at 120 h, 3 µM [17] was 50% and the Activity (Danio rerio [18]) was “Toxic”. The Activity (Danio rerio [19]) was “Non-toxic”, the Activity (Danio rerio [20]) was “Toxic” and the Activity (Danio rerio [21]) was “Toxic”. For the same molecule, the Activity (Danio rerio [22]) was “Non-toxic”, the Activity (Danio rerio [23]) was “Toxic” and the Activity (Danio rerio [24]) was “Toxic”. The LD (Danio rerio [25]) was 10 µM, the MTC (Danio rerio [25]) was 1 µM and the NOAEL (Danio rerio [25]) was less than 1 µM. The Activity (Danio rerio [26]) was “Non-toxic”, the Activity (Danio rerio [27]) was “Toxic” and the Activity (Danio rerio [28]) was “Non-toxic”. For the same molecule, the Activity (Danio rerio [29]) was “Non-toxic”, the Activity (Danio rerio [30]) was “Non-toxic” and the Activity (Danio rerio [31]) was “Non-toxic”. The Activity (Danio rerio [32]) was “Non-toxic”, the Activity (Danio rerio [33]) was “Non-toxic” and the Activity (Danio rerio [34]) was “Non-toxic”. The Activity (Danio rerio [35]) was “Toxic”, the Activity (Danio rerio [36]) was “Toxic” and the Activity (Danio rerio [37]) was “Toxic”. For the same molecule, the EC50 (Danio rerio [38]) was 1.73 µM, the NOAEL (Danio rerio [39]) was 1 µM and the selectivity ratio [40] was 0.577.
